Pemphigus Ab inh = blocks pemphigus antibody binding to human desmoglein-3 | binding (percent of control), % at 10 µM | DSG3-coupled beads, scFv-anti-DSG3-GFP binding, flow cytometry; active compounds read low | 310,000 compounds, 0.48% hits | P32926 | AID 588358;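 active = binding more than 3 SD below its plate's average and above zero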;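 note: hits lower antibody fragment binding to DSG3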
TRPC4 block = inhibitors of mouse TRPC4 channel. Q9QUQ5. HEK293 TRPC4beta/mu-opioid, DAMGO-evoked Fluo4 calcium flux; active compounds read low. B-score at 10 µM. 300,000 compounds, 0.39% hits;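 active = B-score over 3 SD under the library average, no early fluorescence shift, positive overall ratio signal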
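Assay system – HEK293 line stably carrying TRPC4beta and mu-opioid receptor · Doses – single dose · Detection – Fluo4 calcium-dye fluorescence, kinetic read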
TRPC4 potent = TRPC4 (mouse) allosteric potentiation; Q9QUQ5; HEK293 TRPC4beta/mu-opioid, DAMGO EC20, Fluo-4 Ca2+ flux; active compounds read high; B-score at 10 µM; 310,000 compounds, 0.42% hits;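 active = B-score of calcium response area above 5 SD of library B-scores, with initial fluorescence ratio within 5 SD of library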;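 note: B-score of integrated fluorescence ratio over time as area under calcium response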
TRPC6 inh = mouse TRPC6 channel inhibition | Q61143 | HEK293-TRPC6, membrane potential dye, ACh-evoked depolarization; active compounds read low | AID 2553 | B-score at 10 µM | 310,000 compounds, 1.1% hits;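 active = B-score under library mean minus 3 SD, initial fluorescence not abnormally high, positive integrated signal ratio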;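 note: B-score derived from integrated fluorescence ratio over the kinetic read; more negative B-score means stronger inhibition of depolarization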
TRPC4 act = activators of mouse TRPC4 channel; Q9QUQ5; HEK293 TRPC4beta/mu-opioid, Fluo4 calcium fluorescence; active compounds read high; B-score at 10 µM; 310,000 compounds, 0.49% hits; AID 2237;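 active = B-score above 5 SD of library B-scores, and initial fluorescence ratio not above library mean plus 5 SD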;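 note: positive B-score marks a calcium rise read as TRPC4 activation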
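Test system: HEK293 cells stably co-expressing mouse TRPC4beta and mu-opioid receptor | Schedule: Fluo4 dye loading 45 min at room temperature, 110 s recording | Measured by: Kinetic Fluo4 calcium fluorescence, 5 s baseline at 1 Hz | Evaluation: B score of integrated ratio | Controls: Buffer (low) and maximal DAMGO (high)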
TRPC6 activator = activates the mouse TRPC6 cation channel | Q61143 | HEK293-TRPC6 membrane potential dye fluorescence; active compounds read high | B-score at 10 µM | 310,000 compounds, 0.13% hits;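 active = B-score of the integrated fluorescence ratio above library mean plus 3 SD, and starting fluorescence ratio within library mean plus 5 SD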;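 note: higher score means more depolarization so channel activation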
Active calls of the source: *; i = inactive; x = no result given. Rows were chosen to be rich in hits. Some 2.5% of all compounds tested hit in one or more screens of this group.

SMILES | Pemphigus Ab inh | TRPC4 block | TRPC4 potent | TRPC6 inh | TRPC4 act | TRPC6 activator
c1ccc(N2CCN(Cc3nc4ccccc4[nH]3)CC2)nc1 | 99 | i | i | i | i | i
CC1CCCCC1NC(=O)COC(=O)c1c2c(nc3ccccc13)/C(=C/c1ccco1)CC2 (configuration not stated) | 77* | i | i | i | i | i
CN1CCN(CC#CCn2c3ccccc3c3ccccc32)CC1 | 102 | i | 16* | i | i | i
O=C1NC(=O)/C(=C\c2ccc(Cl)cc2Cl)N1 | 113 | x | x | x | x | x
CNC(=S)NNC(=O)c1cccn(Cc2ccc(Cl)c(Cl)c2)c1=O | 99 | i | i | i | i | i
Cc1cc(=O)oc2cc(NC(=S)NCc3ccccn3)ccc12 | 100 | -6* | i | i | i | i
O=C1[C@H]2[C@@H](c3ccc(F)cc3)N3C(=O)N(c4cccc(Br)c4)C(=O)[C@@]3(Cc3ccc(Cl)cc3)[C@H]2C(=O)N1C1CCCCC1 | -6.5* | i | i | i | i | i
CCN(Cc1ccccc1)S(=O)(=O)c1ccc(C(=O)N(CCCN(C)C)c2nc3cc4c(cc3s2)OCO4)cc1 | 127 | -6* | i | i | 45* | i
Cc1ncc([N+](=O)[O-])n1S(=O)(=O)c1cc(Cl)ccc1Cl | 104 | i | i | i | i | i
CCOc1cc(/C=N/NC(=O)C(=O)Nc2cc(Cl)ccc2C)ccc1O | 94 | i | i | i | i | i
Cc1ccccc1C(=O)Nc1cc(S(=O)(=O)N2CCCCC2)ccc1N1CCN(C)CC1 | 96 | i | 11* | i | i | i
CN(Cc1ccccc1)C(=O)CSc1nnc(-c2ccco2)n1-c1ccccc1 | 101 | -7* | i | i | i | i
O=[N+]([O-])c1cccc(/C=C/c2nc[nH]c2[N+](=O)[O-])c1 | 63* | i | i | i | i | i
COc1ccc(NC(=O)Nc2ccc(C(C)C)cc2)cc1 | 89 | -6* | i | i | i | i
Cc1ccc(C(C)(C)NC(=O)C2CCC(=O)N(CC3CCCCC3)C2)cc1 (configuration not stated) | x | i | i | i | i | i
CCC(=O)N1CCc2cc(S(=O)(=O)CCC(=O)N3CCN(c4ccc(C(C)=O)cc4)CC3)ccc21 | 101 | i | i | i | i | i
Cc1ccc(C)c(NC(=S)NCC(c2ccccc2)N(C)C)c1 (configuration not stated) | 108 | i | i | i | 180* | i
Cc1ccc2nc(C)c(Cl)c(=O)n2c1 | x | i | i | i | i | i
CC(=O)c1cccc(NC(=O)CC2Oc3ccc(C)cc3NC2=O)c1 (configuration not stated) | 109 | i | i | i | i | i
CCCCNC(=O)c1sc(=S)n2c1[nH]c(=O)c1ccccc12 | 105 | i | i | i | 46* | i
COc1ccccc1NC(=O)Cn1c2ccccc2c2nc3n(c(=O)c21)CCS3 | 112 | i | i | i | i | i
CN1C(C(=O)NCc2cccc(Br)c2)CC2Cn3c(nc4cc5ccccc5cc43)C21 (configuration not stated) | 91* | i | i | i | i | i
COC(=O)c1ccccc1NC(=O)CN1CCCCC1 | 91 | i | i | i | i | i
Cc1ccc2c(c1)C1C=CCC1C(C(=O)NCCCN1CCOCC1)N2 (configuration not stated) | 98 | i | i | i | i | i
CC(=O)OC(C#CCN1CCOCC1)c1ccccc1 (configuration not stated) | 95 | i | i | i | i | i
CC12CCC(C(=O)Nc3cccc(Cl)c3Cl)([C@H](Br)C1=O)C2(C)C (some centres not stated) | x | i | i | i | i | i
COc1ccc(N2CCN(C(=O)c3sc4nc(-c5ccc(F)cc5)cn4c3C)CC2)cc1 | 27* | i | i | i | i | i
Cc1ccc(-n2nc3c(N4CCC(C(=O)N5CCC(C(N)=O)CC5)CC4)nnc(C)c3c2C)cc1 | 182 | i | i | i | i | i
CC(=O)N1N=C(c2c(-c3ccccc3)c3cc(Br)ccc3[nH]c2=O)CC1c1ccco1 (configuration not stated) | 97 | i | i | i | i | i

Assay outcomes deposited in PubChem by several laboratories.
